This is an account of results in ChEMBL document CHEMBL2057155, “Synthesis of betulinic acid derivatives as entry inhibitors against HIV-1 and bevirimat-resistant HIV-1 variants” (Bioorg Med Chem Lett, 2012).

The structures appear in SMILES notation. pEC50: −log10 of the molar value.

For data set [1], the system named is Human immunodeficiency virus 1. Nature of the data set: Antiviral activity against HIV1 NL4-3 infected in human TZM-bl cells assessed as reduction in luciferase gene expression by luminescence assay. Type of data set: functional, organism-based. Particulars: Human immunodeficiency virus 1, NL4-3, TZM-bl. In a few lines: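 Single-cycle HIV-1 NL4-3 infection of TZM-bl cells; HIV-1 tat-driven luciferase expression after viral entry read as the measure of inhibition. […] control is NL4-3 infection without compound. Values are the mean of two or more independent experiments with standard deviation.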

The nature of data set [2]: Cytotoxicity against human TZM-bl assessed as cell viability at 4 uM after 2 days. The data set is classed as cell-based. Particulars: 48 h. A digest of the protocol:
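Toxicity to TZM-bl cells was checked within the single-cycle infection assay at 4 μM.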

In general, pEC50 refers to the EC50 on a negative log10 scale, so that one unit is a factor of ten. Regarding `C=C(C)[C@@H]1CC[C@]2(C(=O)NCCCCCCCCC(=O)N[C@@H](CCC(N)=O)C(=O)OC(C)(C)C)CC[C@]3(C)[C@H](CC[C@@H]4[C@@]5(C)CC[C@H](O)C(C)(C)[C@@H]5CC[C@]43C)[C@@H]12`, the pEC50 in data set [1] is 6.85. The Activity entry in data set [2] is “Non-toxic”.
For `C=C(C)[C@@H]1CC[C@]2(C(=O)NCCCCCCCCC(=O)N[C@@H](CC(N)=O)C(=O)OC)CC[C@]3(C)[C@H](CC[C@@H]4[C@@]5(C)CC[C@H](O)C(C)(C)[C@@H]5CC[C@]43C)[C@@H]12` the same measures were 6.96 and “Non-toxic”.
In the same order, the values of `C=C(C)[C@@H]1CC[C@]2(C(=O)NCCCCCCCCC(=O)N[C@@H](CCC(=O)OC)C(=O)OC)CC[C@]3(C)[C@H](CC[C@@H]4[C@@]5(C)CC[C@H](O)C(C)(C)[C@@H]5CC[C@]43C)[C@@H]12` are 7.22 and “Non-toxic”.
In the same order, the values of `C=C(C)[C@@H]1CC[C@]2(C(=O)NCCCCCCCCC(=O)N[C@@H](C)C(=O)OC)CC[C@]3(C)[C@H](CC[C@@H]4[C@@]5(C)CC[C@H](O)C(C)(C)[C@@H]5CC[C@]43C)[C@@H]12` are 7.15 and “Non-toxic”.
Take `C=C(C)[C@@H]1CC[C@]2(C(=O)NCCCCCCCCC(=O)N[C@H](C(=O)OC)[C@@H](C)CC)CC[C@]3(C)[C@H](CC[C@@H]4[C@@]5(C)CC[C@H](O)C(C)(C)[C@@H]5CC[C@]43C)[C@@H]12`: the negative-log EC50 (pEC50) in data set [1] was 6.85. In data set [2], the Activity result is on record as “Non-toxic”.
In the same order, the values of `C=C(C)[C@@H]1CC[C@]2(C(=O)NCCCCCCCCC(=O)N[C@@H](CC(C)C)C(=O)OC)CC[C@]3(C)[C@H](CC[C@@H]4[C@@]5(C)CC[C@H](O)C(C)(C)[C@@H]5CC[C@]43C)[C@@H]12` are 6.80 and “Non-toxic”.
In the same order, the values of `C=C(C)[C@@H]1CC[C@]2(C(=O)NCCCCCCCCC(=O)N[C@@H](Cc3ccccc3)C(=O)OC)CC[C@]3(C)[C@H](CC[C@@H]4[C@@]5(C)CC[C@H](O)C(C)(C)[C@@H]5CC[C@]43C)[C@@H]12` are 6.14 and “Non-toxic”.
With `C=C(C)[C@@H]1CC[C@]2(C(=O)NCCCCCCCCC(=O)N3CCC[C@H]3C(=O)OC)CC[C@]3(C)[C@H](CC[C@@H]4[C@@]5(C)CC[C@H](O)C(C)(C)[C@@H]5CC[C@]43C)[C@@H]12`, the pEC50 in data set [1] is 6.80. Besides, the Activity entry in data set [2] is reported as “Non-toxic”.
For `C=C(C)[C@@H]1CC[C@]2(C(=O)NCCCCCCCCC(=O)N[C@H](C(=O)OC)[C@@H](C)OC(C)(C)C)CC[C@]3(C)[C@H](CC[C@@H]4[C@@]5(C)CC[C@H](O)C(C)(C)[C@@H]5CC[C@]43C)[C@@H]12` the same measures were 5.46 and “Non-toxic”.
In the same order, the values of `C=C(C)[C@@H]1CC[C@]2(C(=O)NCCCCCCCCCC(=O)N[C@@H](CCC(N)=O)C(=O)OC)CC[C@]3(C)[C@H](CC[C@@H]4[C@@]5(C)CC[C@H](O)C(C)(C)[C@@H]5CC[C@]43C)[C@@H]12` are 7.22 and “Non-toxic”.
In the same order, the values of `C=C(C)[C@@H]1CC[C@]2(C(=O)NCCCCCCCCCC(=O)N[C@@H](CC(N)=O)C(=O)OC)CC[C@]3(C)[C@H](CC[C@@H]4[C@@]5(C)CC[C@H](O)C(C)(C)[C@@H]5CC[C@]43C)[C@@H]12` are 7.10 and “Non-toxic”.
As to `C=C(C)[C@@H]1CC[C@]2(C(=O)NCCCCCCCCC(=O)NCC#N)CC[C@]3(C)[C@H](CC[C@@H]4[C@@]5(C)CC[C@H](O)C(C)(C)[C@@H]5CC[C@]43C)[C@@H]12`, the negative-log EC50 (pEC50) in data set [1] was 6.36. For the same compound, the Activity entry in data set [2] was “Non-toxic”.
For the compound `C=C(C)[C@@H]1CC[C@]2(C(=O)NCCCCCCCCC(=O)NCCC#N)CC[C@]3(C)[C@H](CC[C@@H]4[C@@]5(C)CC[C@H](O)C(C)(C)[C@@H]5CC[C@]43C)[C@@H]12`, the pEC50 in data set [1] was 6.47. In addition, in data set [2], the Activity entry is listed as “Non-toxic”.
In the case of `C=C(C)[C@@H]1CC[C@]2(C(=O)NCCCCCCCCC(=O)N(C)CC#N)CC[C@]3(C)[C@H](CC[C@@H]4[C@@]5(C)CC[C@H](O)C(C)(C)[C@@H]5CC[C@]43C)[C@@H]12`, the pEC50 in data set [1] is 6.09. Besides, the Activity entry in data set [2] is given as “Non-toxic”.
For `C=C(C)[C@@H]1CC[C@]2(C(=O)NCCCCC/C=C/C(=O)O)CC[C@]3(C)[C@H](CC[C@@H]4[C@@]5(C)CC[C@H](O)C(C)(C)[C@@H]5CC[C@]43C)[C@@H]12` the same measures were less than 5.40 and “Non-toxic”.
As for `C=C(C)[C@@H]1CC[C@]2(C(=O)NCCCCC/C=C(/F)C(=O)O)CC[C@]3(C)[C@H](CC[C@@H]4[C@@]5(C)CC[C@H](O)C(C)(C)[C@@H]5CC[C@]43C)[C@@H]12`, the negative logarithm of the EC50 (pEC50) in data set [1] was less than 5.40. Besides, in data set [2], the Activity entry is “Non-toxic”.
Regarding `C=C(C)[C@@H]1CC[C@]2(C(=O)NCCCCC/C=C/C(=O)NCC(=O)O)CC[C@]3(C)[C@H](CC[C@@H]4[C@@]5(C)CC[C@H](O)C(C)(C)[C@@H]5CC[C@]43C)[C@@H]12`, the negative-log EC50 (pEC50) in data set [1] was 6.82. In addition, the Activity entry in data set [2] was “Non-toxic”.
`C=C(C)[C@@H]1CC[C@]2(C(=O)NCCCCC/C=C(/F)C(=O)NCC(=O)O)CC[C@]3(C)[C@H](CC[C@@H]4[C@@]5(C)CC[C@H](O)C(C)(C)[C@@H]5CC[C@]43C)[C@@H]12`: the pEC50 in data set [1] is 6.39. For the same compound, the Activity entry in data set [2] was “Non-toxic”.
Consider `C=C(C)[C@@H]1CC[C@]2(C(=O)NCCOCCOCC(=O)NCC(=O)O)CC[C@]3(C)[C@H](CC[C@@H]4[C@@]5(C)CC[C@H](O)C(C)(C)[C@@H]5CC[C@]43C)[C@@H]12`, for which the pEC50 in data set [1] was less than 5.40. In addition, the Activity entry in data set [2] is recorded as “Non-toxic”.
As to `C=C(C)[C@@H]1CC[C@]2(C(=O)NCCOCCOCC(=O)N[C@@H](C)C(=O)O)CC[C@]3(C)[C@H](CC[C@@H]4[C@@]5(C)CC[C@H](O)C(C)(C)[C@@H]5CC[C@]43C)[C@@H]12`, the pEC50 in data set [1] is less than 5.40. Further, in data set [2], the Activity entry was “Non-toxic”.
In the same order, the values of `C=C(C)[C@@H]1CC[C@]2(C(=O)NCCOCCOCCNC(C)=O)CC[C@]3(C)[C@H](CC[C@@H]4[C@@]5(C)CC[C@H](O)C(C)(C)[C@@H]5CC[C@]43C)[C@@H]12` are less than 5.40 and “Non-toxic”.
As for `C=C(C)[C@@H]1CC[C@]2(C(=O)NCCCCCCCNC(=O)[C@H](C)NC(=O)OC(C)(C)C)CC[C@]3(C)[C@H](CC[C@@H]4[C@@]5(C)CC[C@H](O)C(C)(C)[C@@H]5CC[C@]43C)[C@@H]12`, the negative-log EC50 (pEC50) in data set [1] was 6.96. Also, in data set [2], the Activity entry was “Non-toxic”.
Turning to `C=C(C)[C@@H]1CC[C@]2(C(=O)NCCCCCCCCNC(=O)[C@H](C)NC(=O)OC(C)(C)C)CC[C@]3(C)[C@H](CC[C@@H]4[C@@]5(C)CC[C@H](O)C(C)(C)[C@@H]5CC[C@]43C)[C@@H]12`, in data set [1], the pEC50 is 7.05. Further, the Activity result in data set [2] is given as “Non-toxic”.
In the same order, the values of `C=C(C)[C@@H]1CC[C@]2(C(=O)NCCCCCCCCNC(=O)[C@H](CCC(N)=O)NC(=O)OC(C)(C)C)CC[C@]3(C)[C@H](CC[C@@H]4[C@@]5(C)CC[C@H](O)C(C)(C)[C@@H]5CC[C@]43C)[C@@H]12` are 7.22 and “Non-toxic”.
In the same order, the values of `C=C(C)[C@@H]1CC[C@]2(C(=O)NCCCCCCCCNC(=O)[C@@H](NC(=O)OC(C)(C)C)C(C)C)CC[C@]3(C)[C@H](CC[C@@H]4[C@@]5(C)CC[C@H](O)C(C)(C)[C@@H]5CC[C@]43C)[C@@H]12` are 5.61 and “Non-toxic”.
In the same order, the values of `C=C(C)[C@@H]1CC[C@]2(C(=O)NCCCCCCCCNC(=O)[C@@H]3CCCN3C(=O)OC(C)(C)C)CC[C@]3(C)[C@H](CC[C@@H]4[C@@]5(C)CC[C@H](O)C(C)(C)[C@@H]5CC[C@]43C)[C@@H]12` are 6.80 and “Non-toxic”.
Turning to `C=C(C)[C@@H]1CC[C@]2(C(=O)NCCCCCCCCCNC(=O)[C@H](CCC(N)=O)NC(=O)OC(C)(C)C)CC[C@]3(C)[C@H](CC[C@@H]4[C@@]5(C)CC[C@H](O)C(C)(C)[C@@H]5CC[C@]43C)[C@@H]12`, in data set [1], the negative-log EC50 (pEC50) is 6.92. In data set [2], the Activity entry is reported as “Non-toxic”.
For `C=C(C)[C@@H]1CC[C@]2(C(=O)NCCCCCCCCCNC(=O)[C@H](C)NC(=O)OC(C)(C)C)CC[C@]3(C)[C@H](CC[C@@H]4[C@@]5(C)CC[C@H](O)C(C)(C)[C@@H]5CC[C@]43C)[C@@H]12` the same measures were less than 5.40 and “Non-toxic”.
In the same order, the values of `C=C(C)[C@@H]1CC[C@]2(C(=O)NCCCCCCCCNC(=O)C(CCC#N)NC(=O)OC(C)(C)C)CC[C@]3(C)[C@H](CC[C@@H]4[C@@]5(C)CC[C@H](O)C(C)(C)[C@@H]5CC[C@]43C)[C@@H]12` (some centres not stated) are 7.10 and “Non-toxic”.
For `C=C(C)[C@@H]1CC[C@]2(C(=O)NCCCCCCC(=O)N[C@@H](CCC(N)=O)C(=O)OC)CC[C@]3(C)[C@H](CC[C@@H]4[C@@]5(C)CC[C@H](O)C(C)(C)[C@@H]5CC[C@]43C)[C@@H]12` the same measures were less than 5.40 and “Non-toxic”.
For the compound `C=C(C)[C@@H]1CC[C@]2(C(=O)NCCCCCCCC(=O)N[C@@H](CCC(N)=O)C(=O)OC)CC[C@]3(C)[C@H](CC[C@@H]4[C@@]5(C)CC[C@H](O)C(C)(C)[C@@H]5CC[C@]43C)[C@@H]12`, in data set [1], the pEC50 was 6.85. The Activity result in data set [2] is recorded as “Non-toxic”.
